From PubChem BioAssay
Sampled rows, rich in hits. Any-hit rate of the full collection: about 2.7%.
RAM network inh: blocks the yeast RAM network. S. cerevisiae dse1pr::URA3 reporter, 5-FOA growth OD615, 2 d; analog-sensitive cbk1-as2 kinase mutant strain. inhibition, % at 50 µM. 190,000 tested, 1.8% active. AID 868;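 active = inhibition above a set limit, 3 SD over mean compound inhibition, cut at about 8.4% in these data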;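 note: 0% = DMSO-only wells with no growth and 100% = 10 µM 1-NA-PP1 full growth; inhibition rescues growth on 5-FOA so higher OD means more RAM inhibition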
Phagocyt inh: macrophage phagocytosis inhibition | J774A.1 macrophage IgG-bead phagocytosis, imaging | inhibition, % at 5 µM | 110,000 tested, 0.07% active | AID 1029;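 active = inhibition above the mean of the plate negative controls plus 5 SD, cut at about 13% in these data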;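 note: phagocytic index as fraction of beads internalized from green versus red external bead signal; plate controls were DMSO negative control for no effect and cytochalasin-D positive control for full effect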
BB579 growth dn: yeast BB579 growth reduction in restrictive medium; AID 804; 140,000 tested, 0.51% active; S. cerevisiae BB579 growth, OD615, 48 h; inhibition, % at 10 µM;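 active = inhibition above a set limit, 3 SD over the mean compound inhibition, cut at about 44% in these data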
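System: Saccharomyces cerevisiae DeaD strain BB579, replicative lifespan model yeast. Buffer or medium: restrictive glucose-based CSMM-D medium. Doses: one dose, 10 µM compound with 0.25% DMSO. Timing: 4 h preincubation and 48 h exposure at 30 °C. Detection: turbidity as optical density at 615 nm. Benchmarks: amphotericin B 10 µg/mL, positive.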
Yeast life ext: extends the lifespan of yeast. 130,000 tested, 0.68% active. inhibition of the nicotinamide effect, % at 10 µM. S. cerevisiae growth with nicotinamide, OD615; deaD strain in restrictive glucose medium;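 active = inhibition above a set limit, placed 3 SD over the median of all compounds, cut at about 26% in these data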;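 note: 0% = nicotinamide-treated wells and 100% = cells grown without nicotinamide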
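Measured by: optical density (absorbance) at 615 nm; System: modified budding yeast, DeaD strain; Medium: restrictive CSMM-D dextrose medium; Timing: 4 h preincubation then 48 h treatment at 30 °C.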
Numbers without * were called inactive; / = no result shown; + = active, no number.

SMILES	RAM network inh	Phagocyt inh	BB579 growth dn	Yeast life ext
CN(Cc1c(O)ccc2c1oc(=O)c1ccccc12)C1CCCCC1	-1	-4	-23	46*
CCOC(=O)N1CCN(C(=O)C(CC)n2nc(C)c3sc4ccccc4c3c2=O)CC1 (configuration not stated)	2	/	-26	3
O=[N+]([O-])c1cc(S(=O)(=O)C(F)(F)F)ccc1Sc1nc2ccccc2s1	8.5*	/	-22	21
O=C(COC(=O)CCC(NC(=O)OCc1ccccc1)C(=O)OCC(=O)Nc1ccccc1)Nc1ccccc1 (configuration not stated)	10*	-5	-8	-1
Cc1ccc(NC(=O)C(OC(=O)c2ccc(O)cc2)c2ccccc2)cc1Cl (configuration not stated)	8.5*	-1	-40	-2
COc1ccc(/C=C2\CC/C(=C\c3ccc(OC)c(OC)c3)C2=O)cc1OC	11*	-13	-50	7
COc1ccc(OC)c(S(=O)(=O)NC(N)=NCCc2ccccc2OC)c1	0	/	/	/
Nc1ccc2nc(SCc3ccc([N+](=O)[O-])cc3)sc2c1	3	/	-35	-21
CN(C)c1ccc(/C=C(\Cl)c2nc3ccccc3s2)cc1	8.6*	-3	-52	0
CCOc1cc(/C=C(/C#N)c2nc3ccccc3[nH]2)ccc1OCc1ccc(C(=O)O)o1	9.1*	0	-49	-3
CCOC(=O)C(=NC(C)CC)NNc1cccc(C(F)(F)F)c1 (configuration not stated)	0	-3	-12	-3
O=c1c2ccccc2c(C=Nc2cccc(S(=O)(=O)NCc3ccco3)c2)c(O)n1-c1ccc(Cl)cn1	8.6*	-3	-36	2
CC(C)CSC1=NSC2=NC(=O)/C(=C\c3coc4ccccc4c3=O)C(=N)N12	9.0*	/	/	/
Cc1cccc(C(=O)NNC(=O)c2ccccc2)c1	2	-3	-42	-5
C=CCn1c(NS(=O)(=O)c2ccccc2)c(S(=O)(=O)c2ccc(C)cc2)c2nc3ccccc3nc21	11*	-12	-19	14
CCOC(=O)C1=C(O)/C(=C/c2cn(CC(=O)N3CCCC3)c3ccccc23)SC1=Nc1ccccc1	9.1*	/	-50	/
O=[N+]([O-])c1cccc(-c2nc(-c3ccccc3)c(-c3cccs3)[nH]2)c1	8.5*	/	-56	-12
COc1ccc(NC(=O)c2cccnc2SC)cc1S(=O)(=O)N1CCCCC1	4	-4	-21	-4
O=C(NNC(=S)NC(=O)C12CC3CC(CC(C3)C1)C2)c1ccncc1	-1	0	74*	-3
CCOC(=O)N1CCC(N2C(=O)c3ccccc3C2Nc2ccc(S(=O)(=O)N(CC)CC)cc2)CC1 (configuration not stated)	2	/	/	/
COC(=O)CSc1nc(-c2ccccc2)c2c(c1C#N)CCCC2	8.6*	-1	-52	0
Cc1cc(C)cc(NC(=O)Nc2ccc3c(c2)N(C)C(=O)CS3)c1	2	0	-35	-6
CCCCC1C(=O)CC[C@H]2[C@@H]1CC(=O)[C@@H]2C/C=C\CCCC(=O)O (some centres not stated)	1	/	-40	50*
CCOC(=O)c1sc2nccc(OC)c2c1N=CN(C)C	2	/	/	/
CCc1ccc(/C=C2/Sc3ccccc3N(CC(=O)NCCCOC)C2=O)cc1	9.8*	/	/	/
SMILES	RAM network inh	Phagocyt inh	BB579 growth dn	Yeast life ext
O=C(O)c1cc2c(s1)-c1ccccc1OC2	0	0	43	-24
O=S(=O)(c1cccs1)N1CN(Cc2cccs2)c2nc3ccccc3nc21	8.6*	-1	-29	2
Cc1cccc(OCC(=O)N/N=C\c2cc3c(cc2[N+](=O)[O-])OCO3)c1C	1	-1	-44	-7
Cc1onc(-c2ccccc2)c1C(=O)Nc1cccc(C#N)c1	0	0	-20	-11
O=C(NC1CCCCC1)C1CCN(S(=O)(=O)c2cccc3cccnc23)CC1	2	0	3	-8
CCN(CC(=O)Nc1ccc(C(C)=O)cc1)CC(=O)Nc1cccc(OC)c1	2	/	/	/
Cc1ccc(/C=C(\CCC(=O)O)c2nc3ccccc3s2)cc1[N+](=O)[O-]	10.0*	/	-38	4
COc1cc(OC)cc(C(=O)n2cnnc2N)c1	1	1	-58	-10
COc1ccc(C2CC(c3ccccc3OC(C)=O)=NN2C(=O)/C=C/c2ccccc2)cc1OC (configuration not stated)	8.5*	-13	-40	2
CSC1=NSC2=NC(=O)/C(=C\c3coc4ccccc4c3=O)C(=N)N12	1	-17	70*	21
O=C(CN1C(=O)COc2ccccc21)Nc1ccc2c(c1)OCCO2	3	0	-32	54*
Cc1nc2c(F)c(F)c(C(F)(F)F)c(F)c2[nH]1	1	0	57*	-16
CN(C)c1nc(N)nc(CSc2nc3c(c(=O)n(C)c(=O)n3C)n2Cc2ccccc2F)n1	1	/	/	/
Cc1cc(N2C(=O)CC(Cc3ccccc3)C2=O)no1 (configuration not stated)	4	-1	-9	+
CCCSc1ccc(-c2nn(-c3ccccc3)cc2/C=C(/C#N)C(=O)N2CCOCC2)cc1	8.8*	-1	-43	10
Cc1ccc(C(=O)NNC(=S)NC(=O)c2ccc(Cl)cc2)cc1	1	/	-32	95*
O=[N+]([O-])c1cccc2ccc(/C=C/c3ccc(C(F)(F)F)cc3)nc12	10*	-8	-29	-5
COc1cccc(OCCn2c(C)c(/C=N/n3cnnc3)c3ccccc32)c1	6	0	-12	-3
CCCCC(=O)N/N=C(/C)C1=C(C)C(C)(C)OC1=O	2	/	/	/
CCS(=O)(=O)C1=NN2C(=N)/C(=C\c3ccc(SCc4ccco4)o3)C(=O)N=C2S1	11*	/	/	/
CC(=O)NNC(=S)NC(=O)c1ccc(C)cc1	-1	/	/	/
Clc1ccc(N=c2ssnc2Cl)cc1	-2	/	77*	/
O=S(=O)(Nc1c(S(=O)(=O)c2ccccc2)c2nc3ccccc3nc2n1C1CCCCC1)c1ccccc1	1	-8	-9	27*
c1ccc2nc(-c3nc4ccccc4o3)ccc2c1	1	2	8	-20
CCCCC#Cc1ccccc1CC(=O)Nc1ccccc1	1	/	-11	7
SMILES	RAM network inh	Phagocyt inh	BB579 growth dn	Yeast life ext
Cc1cccc(N=C2Sc3nc4c(C)c(C)ccc4cc3CN2CCN2CCOCC2)c1	1	-1	99*	-13
O=C(NN=C1CCCCCCCCCCC1)c1cccc(S(=O)(=O)N2CCOCC2)c1	1	/	-12	-6
O=S(=O)(Nc1ccc(O)c(Sc2nc3ccccc3s2)c1)c1ccc(F)cc1	8.9*	-9	-54	9
O=C(CSc1nnc(SCc2cccc3ccccc23)s1)Nc1ccc(C(=O)O)cc1	4	/	/	/
COCCCn1c(SCC(=O)Nc2nnc(C)s2)nnc1-c1ccoc1C	1	-1	-7	60*
c1ccc(OCc2nc3c4c(ncn3n2)-c2ccccc2CC42CCCC2)cc1	8.4*	-4	-21	3
Cc1nn(-c2cccc(C(F)(F)F)c2)c(Cl)c1/C=N/Nc1cccc(C(=O)O)c1	3	0	94*	-10
COc1ccc(C(=O)Oc2cccc3cccnc23)cc1[N+](=O)[O-]	-1	/	/	/
CC(C)(C)[C@H]1C=C(C(=O)Nc2ccccc2)O[C@@H](OCc2ccc(CO)cc2)C1	10.0*	/	/	/
Cc1ccccc1/C=C1\SC(=S)N(/N=C/c2cc([N+](=O)[O-])ccc2O)C1=O	1	/	/	/
